LMPTP inh: LMPTP phosphatase inhibitors, primary screen, biochemical, fluorescence intensity, uHTS; Low molecular weight phosphotyrosine protein phosphatase (Homo sapiens), P24666; recombinant LMPTP-A, OMFP fluorogenic substrate; inhibition, % at 20 µM; 0.22% of 360,000 active; AID 651560, 2012;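 active means compounds that cut the enzyme signal by at least half of the control window in the single-dose screen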;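 further: plate controls were DMSO wells with enzyme plus substrate for no effect and substrate without enzyme for full effect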
Target sequence (P24666 whole entry, looked up): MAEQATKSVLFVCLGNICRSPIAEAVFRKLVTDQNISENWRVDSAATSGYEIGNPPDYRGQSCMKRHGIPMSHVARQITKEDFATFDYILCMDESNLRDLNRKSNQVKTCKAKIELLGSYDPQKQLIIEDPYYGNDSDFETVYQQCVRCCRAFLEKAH
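Test system: LMPTP-A phosphatase enzyme; input: 0.625 nM LMPTP-A final; reagent: OMFP substrate, 400 µM final; compound dosing: 20 µM single dose, 3% DMSO; incubation: 50 min dark incubation at room temperature; measured by: endpoint fluorescence intensity from OMFP dephosphorylation; measure: % inhibition relative to no-enzyme and uninhibited control wells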
DNMT1 block: human DNMT1 methyltransferase inhibitors, primary screen, biochemical, molecular beacon, fluorescence, HinP1I cleavage, uHTS. DNA (cytosine-5)-methyltransferase 1 (Homo sapiens), P26358. inhibition (reported as % activation of signal), % at 10 µM. 0.83% of 360,000 active. AID 588458, 2011; in the data active means inhibition above about 50%
STEP inh: STEP phosphatase inhibitors, primary screen, biochemical, fluorescence intensity, uHTS. recombinant STEP, OMFP fluorogenic substrate. 0.25% of 360,000 active. Tyrosine-protein phosphatase non-receptor type 5 (Homo sapiens), P54829. inhibition, % at 20 µM. AID 588621, 2011;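 active means inhibition at 20 µM, scaled per plate between control wells, above about 37%, limit read from the data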;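 further: 0% = DMSO with enzyme and substrate and 100% = substrate only without enzyme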
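material = STEP tyrosine phosphatase | reagent = fluorogenic phosphatase substrate OMFP at 25 µM final | doses = single compound dose of 20 µM, 1% DMSO final | schedule = 20 min reaction, room temperature, in the dark | measured by = fluorescence, 480/540 nm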
Scp1 inh: Scp-1 phosphatase inhibitors, primary screen, biochemical, colorimetric, uHTS; inhibition, % at 20 µM; 0.88% of 340,000 active; Carboxy-terminal domain RNA polymerase II polypeptide A small phosphatase 1 (Homo …; AID 493091, 2011; Recombinant Scp1, phosphopeptide, malachite green phosphate absorbance;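 active means inhibition above about 50% at 20 µM, limit read from the data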;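 further: plate controls were DMSO wells with enzyme for no effect and wells lacking enzyme for full effect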
Target sequence (Q9GZU7 76-261 limits assumed): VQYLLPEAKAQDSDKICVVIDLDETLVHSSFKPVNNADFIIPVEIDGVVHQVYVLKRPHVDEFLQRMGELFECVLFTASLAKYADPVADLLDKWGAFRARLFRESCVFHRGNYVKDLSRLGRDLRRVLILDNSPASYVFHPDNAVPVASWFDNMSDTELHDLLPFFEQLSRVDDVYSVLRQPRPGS
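Material – SCP-1 phosphatase catalytic domain, residues 76-261 · Buffer or medium – Acidic Tris acetate buffer with magnesium and detergent · Also added – Phospho 17-mer peptide substrate · Compound – single 20 µM dose, 1% DMSO · Times – 45 min room-temperature reaction, 5 min colour, 30 min stabiliser · Technique – Phosphate-binding colour reagent, absorbance read at 630 nm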
Rpn11 block: Rpn11 (PSMD14) deubiquitinase inhibitors, primary screen, biochemical, fluorescence polarization, uHTS; human 26S proteasome, Ub4-pepOG fluorescence polarization; 20S core pre-blocked with epoxomicin; inhibition, % at 20 µM; 0.59% of 360,000 active; 26S proteasome non-ATPase regulatory subunit 14 (Homo sapiens), O00487;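 active means inhibition at 20 µM, scaled to each plate's controls, above about 33%, limit read from the data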
Target sequence (O00487 whole entry, looked up): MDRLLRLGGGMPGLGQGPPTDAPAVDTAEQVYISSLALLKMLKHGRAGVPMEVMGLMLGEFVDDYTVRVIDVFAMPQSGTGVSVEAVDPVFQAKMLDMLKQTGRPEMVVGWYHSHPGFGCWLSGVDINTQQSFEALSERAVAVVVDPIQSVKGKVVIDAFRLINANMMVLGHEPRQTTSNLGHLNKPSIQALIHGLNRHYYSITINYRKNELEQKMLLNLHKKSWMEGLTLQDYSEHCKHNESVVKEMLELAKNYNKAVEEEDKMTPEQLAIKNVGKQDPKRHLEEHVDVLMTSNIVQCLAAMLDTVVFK
Scp-1 conf: Scp-1 phosphatase inhibitors, retest, confirmation, biochemical, colorimetric, single concentration; shares compounds with Scp1 inh; recombinant SCP-1 catalytic domain, phosphate release, malachite green absorbance; inhibition, % at 20 µM; 61% of 2,500 active;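 further: plate controls were DMSO with enzyme for no effect and buffer wells lacking enzyme for full effect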
MG interference: colorimetric readout interference by compounds, confirmation, artefact control for Scp-1 inhibitor project, biochemical, single concentration; shares compounds with Scp1 inh; Colorimetric interference counterscreen, malachite green absorbance 630 nm; apparent inhibition (interference), % at 20 µM; 2,500 tested, under 10 active; AID 540313, 2011;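 further: compounds added after enzyme reaction finished so only phosphate colour detection is probed; plate controls were DMSO wells with completed Scp-1 reaction for no effect and substrate wells lacking enzyme for full effect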
Scp-1 Tm shift: Scp-1 binding by thermal shift, confirmation, orthogonal assay for Scp-1 inhibitor project, biophysical, differential scanning fluorimetry; shares compounds with Scp1 inh; Recombinant SCP1, Sypro Orange thermal shift Tm; thermal shift relative to vanadate control, % at 40 µM; 25% of 1,500 active;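 active means substances whose mean melting-temperature shift, as a percentage of the reference inhibitor's shift, reaches about 5.3%, limit read from the data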;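 further: 0% = Tm of DMSO wells and 100% = Tm with sodium orthovanadate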
* = called active by the depositor; . = no result shown. A selection: hits, their analogues and other compounds. The true share with any hit is near 2%.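 How the source made its calls, unless noted: active means inhibition of at least 30% at 20 µM; inactive means the rest.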

SMILES | LMPTP inh | DNMT1 block | STEP inh | Scp1 inh | Rpn11 block | Scp-1 conf | MG interference | Scp-1 Tm shift
Cc1ccc(NC(=O)c2cn(-c3cccc(C)n3)cn2)cc1 | -2 | -1 | 0 | 67* | -4 | -6 | -13 | .
COc1ccccc1CNC(=O)CN(C)S(=O)(=O)c1ccc2c(c1)c(=O)n(C)c(=O)n2C | -1 | 0 | 0 | 5 | -5 | . | . | .
COc1ccc(Cn2nnnc2C(c2ccccc2Cl)N2CCC(C(N)=O)CC2)cc1 (stereo unspecified) | -1 | 1 | -2 | -12 | 2 | . | . | .
CCn1c(SCc2nc3sc(C(=O)O)c(C)c3c(=O)[nH]2)nc2ccccc21 | 2 | 44 | 16 | 65* | 30 | . | . | .
CCNC(=O)C1(C)CCCN(C(=O)c2oc3ccccc3c2C)C1 (stereo unspecified) | -1 | 3 | -1 | . | 1 | . | . | .
CC(C[N+](C)(C)C)OC(=O)C1(c2ccccc2)CCCC1 (stereo unspecified) | -2 | 0 | -3 | 63* | -8 | -20 | -16 | .
Cn1ccsc1=NC(=O)c1ccc(=O)[nH]c1 | 0 | 2 | -1 | 94* | 2 | -19 | -16 | .
O=C(COc1ccc(Cl)cc1)NNC(=O)c1ccc(=O)[nH]c1 | 0 | 1 | 2 | 59* | -2 | 26 | 6 | .
CCOc1ccc(NC(=O)CN2CCCC2c2cccs2)cc1S(=O)(=O)N1CCCCC1 (stereo unspecified) | 1 | -5 | 0 | -2 | 14 | . | . | .
CC(C)n1c(SCC(=O)Nc2nncs2)nnc1-c1ccco1 | . | . | . | 94* | . | 77* | 0 | -2
CCn1cc(/C=C(\NC(=O)c2ccccc2F)C(=O)NCCCn2ccnc2)c2ccccc21 | 1 | -1 | 0 | 1 | -12 | . | . | .
O=C(NCC[C@H]1CC[C@@H](NC(=O)C2CCC2)[C@@H](CO)O1)c1cc(Cl)cc(Cl)c1 | -2 | . | . | . | . | . | . | .
CCCSc1nsc(SCCC)c1C#N | -2 | 1 | -1 | 1 | 1 | . | . | .
CCOc1ccc(CN(C(=O)/C=C/c2ccco2)C2CCS(=O)(=O)C2)cc1 (stereo unspecified) | 2 | 0 | 1 | 1 | 7 | . | . | .
Cc1cccc(NC(=O)C2CCCN2S(=O)(=O)c2ccc3c(c2)n(C)c(=O)c(=O)n3C)c1 (stereo unspecified) | 1 | -4 | 0 | -2 | -6 | 0 | -4 | .
Cc1cc2oc(C(=O)NCCc3ccc(S(N)(=O)=O)cc3)cc(=O)c2cc1C | -1 | 15 | -3 | -9 | -6 | . | . | .
COc1ccc(Br)cc1/C=C(\C(=O)O)c1ccc(S(=O)(=O)N2CCCC2)s1 | 5 | 42 | 3 | 67* | 3 | 60* | -24 | 6.3*
CC1(C(=O)O)CCCN1C(=O)c1ccco1 (stereo unspecified) | -1 | 5 | -2 | . | 2 | . | . | .
COc1ccc(/C=C2\SC(=S)N(CCC(=O)Nc3ccc(C(=O)O)cc3)C2=O)cc1 | 90* | 0 | 95* | 87* | -17 | 69* | -14 | 21*
CC1CCc2sc(C(=O)N/N=C/c3ccc([N+](=O)[O-])cc3)cc2C1 (stereo unspecified) | 36 | 25 | 30 | 72* | 1 | 69* | -14 | 4
O=C(Cn1c(=O)cnc2ccccc21)Nc1cc(Cl)ccc1N1CCOCC1 | 1 | 40 | 12 | 53* | 24 | 48* | -11 | 3
O=C(CSc1nc2ccccc2[nH]1)NC1CCCC1 | 2 | 37 | 22 | 62* | -4 | 45* | -12 | -11
Cc1ccccc1NS(=O)(=O)c1ccc(C(=O)N(C)CC(=O)Nc2ccccc2Br)cc1 | -1 | -2 | -2 | -13 | -5 | . | . | .
COc1cc(NC(=O)[C@H]2O[C@@H](n3cnc4c(N)ncnc43)[C@H](O)[C@@H]2O)cc(OC)c1OC | -1 | 6 | -1 | . | -7 | . | . | .
CC(C)NC(=O)N(C)C[C@H]1Oc2ccc(NS(=O)(=O)c3cn(C)cn3)cc2C(=O)N([C@H](C)CO)C[C@@H]1C | -2 | 10 | -5 | 82* | -1 | 6 | -9 | .
SMILES | LMPTP inh | DNMT1 block | STEP inh | Scp1 inh | Rpn11 block | Scp-1 conf | MG interference | Scp-1 Tm shift
CN(C)Cc1c(C(=O)N/N=C/c2ccncc2)nnn1-c1nonc1N | -1 | 3 | 1 | -6 | 6 | . | . | .
CC(=O)N1CCN(c2ccc(NC(=O)C(c3ccccc3)c3ccccc3)cc2)CC1 | 0 | 1 | 0 | -2 | -3 | . | . | .
Cc1ccc2[nH]c3c(=O)n(CC(=O)NCc4ccco4)ncc3c2c1 | 6 | 24 | -1 | 52* | -1 | 4 | -13 | .
CN(Cc1ccccc1)C(=O)c1csc([C@@H]2O[C@H](CO)[C@H](O)[C@H](O)[C@H]2O)n1 | 0 | 5 | -2 | . | 2 | . | . | .
Cn1c(N)c(C(=O)COC(=O)c2ccc(-c3ccccc3)cc2)c(=O)n(C)c1=O | 2 | -11 | 1 | -7 | 5 | . | . | .
Cc1ccccc1C(=O)Nc1ccc(C(=O)N/N=C/c2ccc(F)cc2)cc1 | 2 | 26 | 12 | 91* | -4 | 28 | -13 | .
Cc1ccc(-c2csc(NCCn3c(C(F)(F)F)nc4ccccc43)n2)cc1 | 1 | 5 | 2 | 59* | 0 | -23 | -19 | .
Cc1[nH]c(=O)[nH]c(=O)c1NC(=O)c1ccccc1[N+](=O)[O-] | -1 | 4 | 1 | . | 2 | . | . | .
COc1cc(NC(=O)c2cccs2)c(C(=O)OCC(=O)NCc2ccco2)cc1OC | 5 | 12 | 2 | 26 | -4 | . | . | .
COc1ccc(CCNC(=O)c2cc(-c3ccco3)nc3ccccc23)cc1 | . | . | . | 87* | . | 73* | -6 | 5
CC(C)(C)c1ccc(C(=O)N2CCC2(C)C(=O)Nc2ccc3nc[nH]c3c2)cc1 (stereo unspecified) | -1 | -3 | -1 | . | -1 | . | . | .
O=C(NCCc1ccccc1)C1CC(=O)N(c2ccc3c(c2)OCCO3)C1 (stereo unspecified) | -1 | 0 | 1 | -1 | 7 | -17 | -12 | .

Screening data (PubChem BioAssay)
